Laboratory results from paper PMC7870562 (Bioorganic chemistry, 2020).

Columns and labels:
A375 cells = experiment: MTT cytotoxicity / cell viability assay, A375; type: cell-based, human; details: for IC50: Homo sapiens, A-375, 48 h; for selectivity index: IC50 melanocytes / IC50 A375
Method in brief: (§1)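 Cells in 5–10% FBS/DMEM were seeded at 5×10³ per well, refed at 24 h and grown to 70% confluence. They were treated for 48 h at 37°C, 5% CO2 with two-fold serial dilutions of test compound in DMSO (≤0.1%), […], in 8–10 repeats. After MTT, absorbance was read at 562 nm. Viability was expressed relative to DMSO controls and IC50 derived by nonlinear regression. Data are mean ± SD of ≥5 independent experiments in octuplicates.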

A431 cells = experiment: MTT cytotoxicity / cell viability assay, A431; type: cell-based, human; details: for IC50: Homo sapiens, A-431, 48 h; for selectivity index: IC50 HaCaT / IC50 A431
Method in brief: as §1

UWBCC1 cells = experiment: MTT cytotoxicity / cell viability assay, UWBCC1; type: cell-based, human; details: for IC50: Homo sapiens, 48 h; for selectivity index: IC50 HaCaT / IC50 UWBCC1
Method in brief: as §1

Melanocyte = experiment: MTT cytotoxicity / cell viability assay, normal melanocytes; type: cell-based; details: Homo sapiens, 48 h
Method in brief: as §1

HaCaT = experiment: MTT cytotoxicity / cell viability assay, HaCaT keratinocytes; type: cell-based; details: Homo sapiens, 48 h
Method in brief: as §1

SK-Mel-28 cells = experiment: MTT cytotoxicity / cell viability assay, SK-Mel-28; type: cell-based, human; details: for IC50: Homo sapiens, SK-MEL-28, 48 h; for selectivity index: IC50 melanocytes / IC50 SK-Mel-28
Method in brief: as §1

Row | SMILES | IC50 (A375 cells) [µM] | IC50 (A431 cells) [µM] | IC50 (UWBCC1 cells) [µM] | selectivity index (A375 cells) | IC50 (Melanocyte) [µM] | selectivity index (A431 cells) | selectivity index (UWBCC1 cells) | IC50 (HaCaT) [µM] | IC50 (SK-Mel-28 cells) [µM] | selectivity index (SK-Mel-28 cells)
1 | COc1cccc(-c2oc3cc(Br)ccc3c(=O)c2O)c1 [F15, 7-Bromo-3-hydroxy-2-(3-methoxyphenyl)-4H-chromen-4-one] | > 100 | > 100 |  |  |  |  |  |  |  | 
2 | COc1ccc(-c2oc3ccc(Br)cc3c(=O)c2O)cc1OC [F16, 6-Bromo-2-(3,4-dimethoxyphenyl)-3-hydroxy-4H-chromen-4-one] | 79.5 ± 9 | > 100 | 40 ± 0.89 |  |  |  |  |  |  | 
3 | COc1cc(-c2oc3ccc(F)cc3c(=O)c2O)cc(OC)c1OC [F22, 6-Fluoro-3-hydroxy-2-(3,4,5-trimethoxyphenyl)-4H-chromen-4-one] | 15 ± 1.9 | 13 ± 2.6 | 11 ± 2 | 1.6 | 24 ± 1.6 | 1.8 | 2.1 | 23 ± 1.9 |  | 
4 | COc1cccc2c1C(=O)c1c(O)c3c(c(O)c1C2=O)C[C@@](O)(C(=O)CO)C[C@@H]3O[C@H]1C[C@H](N)[C@H](O)[C@H](C)O1 [Doxorubicin, reference compound] | 0.1 ± 0.01 | 0.37 ± 0.02 |  |  |  | 0.2 |  | 0.07 ± 0.01 | 0.23 ± 0.06 | 
5 | O=c1c(O)c(-c2ccc(SC(F)(F)F)cc2)oc2ccccc12 [F3, 3-Hydroxy-2-(4-((trifluoromethyl)thio)phenyl)-4H-chromen-4-one] | 14 ± 0.2 | 9.7 ± 2.3 |  | 2.2 | 31 ± 0.74 | 2.8 |  | 27 ± 0.7 | 5.2 ± 1.7 | 6.0
6 | COc1ccc(-c2oc3cc(C)ccc3c(=O)c2O)c(Br)c1OC [F10, 2-(2-Bromo-3,4-dimethoxyphenyl)-3-hydroxy-7-methyl-4H-chromen-4-one] | 31 ± 13 | 36 ± 0.1 | 11 ± 5 |  |  |  |  |  |  | 
7 | COc1cccc(-c2oc3ccccc3c(=O)c2O)c1 [F2, 3-Hydroxy-2-(3-methoxyphenyl)-4H-chromen-4-one] | 28 ± 2.3 | 21 ± 16 |  |  |  |  |  |  |  | 
8 | Cc1cc2oc(-c3ccc(C(C)(C)C)cc3)c(O)c(=O)c2cc1Cl [F18, 2-(4-(Tert-butyl)phenyl)-6-chloro-3-hydroxy-7-methyl-4H-chromen-4-one] | > 100 | 24 ± 5.6 |  |  |  |  |  |  |  | 
9 | COc1ccc2c(=O)c(O)c(-c3ccc(C(C)(C)C)cc3)oc2c1 [F13, 2-(4-(Tert-butyl)phenyl)-3-hydroxy-7-methoxy-4H-chromen-4-one] | 28 ± 24 | > 100 |  |  |  |  |  |  |  | 
10 | COc1cc(OC)c(-c2oc3ccccc3c(=O)c2O)cc1OC [F23, 3-Hydroxy-2-(2,4,5-trimethoxyphenyl)-4H-chromen-4-one] | 13 ± 3.1 | 12 ± 1.9 | 9.4 ± 1.4 | 1.7 | 22 ± 1 | 2.0 | 2.6 | 24 ± 1.4 | 19 ± 3 | 1.6
11 | COc1cc(OC)c(-c2oc3cc(Cl)ccc3c(=O)c2O)cc1OC [F24, 7-Chloro-3-hydroxy-2-(2,4,5-trimethoxyphenyl)-4H-chromen-4-one] | > 100 | > 100 |  |  |  |  |  |  |  | 
12 | O=c1c(O)c(-c2ccc(Br)cc2Cl)oc2ccccc12 [F4, 2-(4-Bromo-2-chlorophenyl)-3-hydroxy-4H-chromen-4-one] | > 100 | 61 ± 30 |  |  |  |  |  |  |  | 
13 | COc1ccc2c(=O)c(O)c(-c3ccc(Br)cc3)oc2c1 [F12, 2-(4-Bromophenyl)-3-hydroxy-7-methoxy-4H-chromen-4-one] | > 100 | > 100 |  |  |  |  |  |  |  | 
14 | O=c1c(O)c(-c2ccc(C(F)(F)F)cc2C(F)(F)F)oc2ccccc12 [F5, 2-(2,4-Bis(trifluoromethyl)phenyl)-3-hydroxy-4H-chromen-4-one] | 95 ± 12 | > 100 |  |  |  |  |  |  |  | 
15 | O=c1c(O)c(-c2ccc(OCc3ccccc3)cc2)oc2ccccc12 [F7, 2-(4-(Benzyloxy)phenyl)-3-hydroxy-4H-chromen-4-one] | 88 ± 35 | > 100 |  |  |  |  |  |  |  | 
